Only some compounds are listed: those with a hit (about 2.1% of all), similar ones and a draw of the others.
p97 ATPase inh: inhibitors of human p97 ATPase. inhibition, % at 8 µM. AID 1481. P55072. recombinant p97 ATPase, Kinase-Glo ATP luminescence, 3 h. 220,000 tested, 0.42% active; in the data active means inhibition above about 15%;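 further: 0% = DMSO vehicle and 100% = wells lacking enzyme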
Runt-SMMHC FRET: inhibitors of human RUNX1 Runt domain binding to CBFb-SMMHC; Q01196+Q13951; Cerulean-Runt/Venus-CBFb-SMMHC FRET ratio 530/480, 1 h; inhibition, % at 20 µM; 220,000 tested, 0.74% active; AID 1434;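 active means mean inhibition across duplicate retests at 20 µM reaching about 50%, limit read from the data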;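 further: 0% = DMSO wells and 100% = wells with excess untagged CBFb-SMMHC; inhibitors lower the FRET ratio by blocking Runt binding to CBFb-SMMHC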
Target sequence (Q01196 whole entry, looked up, the tested form may be a part): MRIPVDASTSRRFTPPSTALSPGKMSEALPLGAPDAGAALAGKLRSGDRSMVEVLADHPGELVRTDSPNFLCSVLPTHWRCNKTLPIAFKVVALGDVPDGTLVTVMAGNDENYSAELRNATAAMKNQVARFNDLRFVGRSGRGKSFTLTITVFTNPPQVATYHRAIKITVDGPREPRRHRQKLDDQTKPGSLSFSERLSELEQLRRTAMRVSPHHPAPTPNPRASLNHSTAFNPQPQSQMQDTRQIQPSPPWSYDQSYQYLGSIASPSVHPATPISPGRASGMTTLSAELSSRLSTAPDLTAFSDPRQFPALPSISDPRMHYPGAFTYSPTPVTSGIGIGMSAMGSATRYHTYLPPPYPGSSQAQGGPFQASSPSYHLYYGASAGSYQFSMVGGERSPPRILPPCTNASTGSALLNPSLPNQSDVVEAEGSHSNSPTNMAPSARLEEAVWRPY
Target sequence (Q13951 whole entry, looked up, the tested form may be a part): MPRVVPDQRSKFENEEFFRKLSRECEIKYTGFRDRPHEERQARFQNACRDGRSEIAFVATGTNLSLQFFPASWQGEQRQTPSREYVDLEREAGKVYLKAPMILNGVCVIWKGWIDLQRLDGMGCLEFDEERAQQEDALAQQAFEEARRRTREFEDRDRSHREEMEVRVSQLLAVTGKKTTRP
RanGTP-Imp inh: inhibitors of RanGTP-importin-beta interaction, primary screen, biochemical, FRET, CFP-Ran, YFP-importin-beta, homogeneous | inhibition, % (test concentration not listed) | cell-free CFP-Ran/YFP-importin-beta FRET ratio | AID 2216 | 300,000 tested, 1.1% active;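 active means more than half of the replicate wells show a fall in the fluorescence ratio signal beyond about 16%, limit read from the data, passing the limit was not always enough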;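 further: 0% = DMSO wells and 100% = Ran loaded with GDP instead of GTP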
Tb hexokinase: blocks Trypanosoma brucei hexokinase 1 activity; recombinant TbHK1, G6PDH-coupled NADH A340; inhibition, % at 10 µM; 220,000 tested, 0.11% active;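 active means inhibition of 50% or more in the single-dose primary screen; inactive means inhibition below 50%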
Runt-CBFb FRET: inhibitors of human RUNX1 Runt domain binding to CBFb; Q01196+Q13951; inhibition, % at 20 µM; 220,000 tested, 0.46% active; Cerulean-Runt/Venus-CBFb FRET ratio 530/480, 1 h;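 active means inhibition over about 50% at 20 µM in the single-dose screen, limit read from the data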;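 further: 0% = DMSO wells and 100% = excess unlabeled CBFb competitor control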
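Assay system: Cerulean-tagged RUNX1 Runt domain (FRET donor) fusion protein / Amount: 100 nM each of Venus-CBFb and Cerulean-Runt domain / Medium: Tris buffer pH 7.5 with salts and BSA / Also added: Venus-CBFb 100 nM / Schedule: 1 h complex formation plus 1 h compound treatment, room temperature / Signal: FRET fluorescence / Read-out: loss of energy transfer signal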
Hck-Nef inh: blocks Nef-activated human Hck kinase; Recombinant Hck-YEEI plus Nef, Z-Lyte FRET kinase assay; inhibition, % at 20 µM; 220,000 tested, 0.68% active; AID 463187;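 active means Hck-Nef kinase inhibition above about 50%, limit read from the data; inactive means inhibition below that limit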;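 further: 0% = DMSO with Hck plus Nef and 100% = Hck alone without Nef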
Numbers without * were called inactive.

Screening CSc1cccc(CN2CCCC(C(=O)Nc3cccc(-n4cccn4)c3)C2)c1 (configuration not stated) returned RanGTP-Imp inh 2.
`NC(=O)c1csc(-c2ccncc2)n1` gave p97 ATPase inh 2, Runt-SMMHC FRET 3, RanGTP-Imp inh 2, Tb hexokinase -2, Runt-CBFb FRET 1 and Hck-Nef inh 1.
`Cc1noc(C)c1CSCC(=O)N(C)CC(=O)Nc1ccccc1Cl` gave RanGTP-Imp inh 3.
Screening COC(=O)c1c(NC(=O)C2COc3ccccc3O2)sc2c1CCN(Cc1ccccc1)C2 (configuration not stated) returned p97 ATPase inh -4, Runt-SMMHC FRET 50, RanGTP-Imp inh 69*, Tb hexokinase -6, Runt-CBFb FRET 29 and Hck-Nef inh 1.
O=C(Nc1nnc(SCC(=O)N2CCCCC2)s1)c1c(F)cccc1F was read as RanGTP-Imp inh 4.
For N#CC(C(=O)NCCc1ccccc1)c1nc2ccccc2nc1N1CCCCC1 (configuration not stated) the results were p97 ATPase inh 3, Runt-SMMHC FRET -22, RanGTP-Imp inh 37*, Tb hexokinase 1, Runt-CBFb FRET 9 and Hck-Nef inh -1.
Screening CC(C)n1c(=S)[nH]c2scc(-c3cccs3)c2c1=O returned p97 ATPase inh -1, Runt-SMMHC FRET -12, RanGTP-Imp inh inconclusive, Tb hexokinase 24, Runt-CBFb FRET 8 and Hck-Nef inh 98*.
Screening O=C(Cc1ccccc1)Nc1ccc2c(c1)CCC2 returned p97 ATPase inh 0, Runt-SMMHC FRET -3, RanGTP-Imp inh -4, Tb hexokinase 1, Runt-CBFb FRET 0 and Hck-Nef inh -2.
Nc1cccc2nsnc12 was read as p97 ATPase inh 6, Runt-SMMHC FRET -6, RanGTP-Imp inh 3, Tb hexokinase -4, Runt-CBFb FRET 40 and Hck-Nef inh 8.
COc1ccc(-n2nc(C(=O)NCC(=O)Nc3cccc(Cl)c3)c3ccccc3c2=O)cc1 was read as RanGTP-Imp inh -1.
For CC1(C)CC(=O)C=C(Nc2ccccc2C#N)C1 the results were RanGTP-Imp inh 5.
Screening CCN(CC)c1ccc(C2C(C(=O)Nc3ccccn3)=C(C)NC3=C2C(=O)CC(C)(C)C3)cc1 (configuration not stated) returned p97 ATPase inh -5, Runt-SMMHC FRET 35, RanGTP-Imp inh 2, Tb hexokinase -5, Runt-CBFb FRET 4 and Hck-Nef inh 1.
For C[C@@H](NC(=O)[C@@H]1Cc2ccccc2CN1C(=O)OC(C)(C)C)C(=O)NC1CCCC1 the results were RanGTP-Imp inh 3.
Screening CCOC(=O)c1cc(S(=O)(=O)Nc2ccc(OC)cc2OC)cn1C returned RanGTP-Imp inh 6.
For CCC(C)Sc1ccc(-c2nc3cnccn3c2NC2CCCCC2)cc1 (configuration not stated) the results were RanGTP-Imp inh 30*.
For C=CCn1c2ccccc2c(=O)c2cc(C#CC3(O)CCCCC3)ccc21 the results were RanGTP-Imp inh 161*.
`CCc1ccc(-c2cn3nc(-c4ccccc4)cnc3n2)cc1` gave p97 ATPase inh 9, Runt-SMMHC FRET 12, RanGTP-Imp inh 21*, Tb hexokinase -12, Runt-CBFb FRET 2 and Hck-Nef inh 4.
COc1ccc(NC(=O)C2CCCN(C(=O)Nc3ccc(F)cc3)C2)cc1 (configuration not stated) was read as RanGTP-Imp inh -1.
`CC1=CC(c2ccc(Cl)cc2)n2nc(NC(=O)CCC(=O)O)nc2N1` (configuration not stated) gave p97 ATPase inh 4, Runt-SMMHC FRET 54*, RanGTP-Imp inh 1, Tb hexokinase -17, Runt-CBFb FRET 29 and Hck-Nef inh 21.
COc1ccc2nc(N3CCC(C)CC3)c(C#N)cc2c1 was read as p97 ATPase inh 4, Runt-SMMHC FRET 70*, RanGTP-Imp inh 45*, Tb hexokinase -3, Runt-CBFb FRET 71* and Hck-Nef inh 0.
For CCN(CC)CCCNc1nc2cc(OC)c(OC)cc2c2nc(-c3cccnc3)nn12 the results were p97 ATPase inh 0, Runt-SMMHC FRET 1, RanGTP-Imp inh -4, Tb hexokinase -21, Runt-CBFb FRET 0 and Hck-Nef inh -3.
Screening COc1ccccc1C1NC(=O)NC(C)=C1C(=O)OC1CCCC(C)C1 (configuration not stated) returned RanGTP-Imp inh -2.
`CCc1nc(N2CCN(CC(=O)NCC3CCCO3)CC2)c(C#N)c2c1COC(C)(C)C2` (configuration not stated) gave RanGTP-Imp inh 6.
`CC(C)CC(=O)NC(Nc1ccccc1F)C(Cl)(Cl)Cl` (configuration not stated) gave p97 ATPase inh 3, Runt-SMMHC FRET 2, RanGTP-Imp inh -1, Tb hexokinase 4, Runt-CBFb FRET -2 and Hck-Nef inh -1.
O=C(O)/C(=C\c1ccccc1Cl)c1ccc(S(=O)(=O)N2CCCCC2)s1 was read as p97 ATPase inh 2, Runt-SMMHC FRET -5, RanGTP-Imp inh inconclusive, Tb hexokinase 9, Runt-CBFb FRET 0 and Hck-Nef inh 2.
CCCCCCc1cc2cc(-c3nnc(-c4cc(OC)c(OC)c(OC)c4)o3)c(=O)oc2cc1O was read as p97 ATPase inh -1, Runt-SMMHC FRET 75*, RanGTP-Imp inh 139*, Tb hexokinase -25, Runt-CBFb FRET 123* and Hck-Nef inh -7.
`CCCCn1c(N)c(NCC)c(=O)[nH]c1=O` gave p97 ATPase inh -4, Runt-SMMHC FRET 70*, Tb hexokinase 1, Runt-CBFb FRET 24 and Hck-Nef inh 0.
Screening CC(=O)Nc1ccc(S(=O)(=O)NCCC(=O)OCC(=O)N2CCN(C(=O)c3ccco3)CC2)cc1 returned RanGTP-Imp inh 2.
N#Cc1c(-c2cccnc2)c2c([nH]c1=O)-c1ccccc1OC2 was read as p97 ATPase inh 9, Runt-SMMHC FRET 82*, RanGTP-Imp inh 113*, Tb hexokinase -44, Runt-CBFb FRET 10 and Hck-Nef inh 130*.
CCN1C(=O)[C@H]2[C@@H](c3ccc(-c4ccccc4)cc3)N3CCCC[C@@]3(C(=O)OC)[C@H]2C1=O was read as RanGTP-Imp inh -2.
For N#Cc1ccc(/C=N/NC(=O)c2cccc(S(=O)(=O)N3CCOCC3)c2)cc1 the results were p97 ATPase inh 7, Runt-SMMHC FRET -1, RanGTP-Imp inh 32*, Tb hexokinase -5, Runt-CBFb FRET 1 and Hck-Nef inh -15.
Screening CSc1ccc(/C=C(\C(=O)O)c2ccc(S(=O)(=O)N3CCCCC3)s2)cc1 returned p97 ATPase inh -6, Runt-SMMHC FRET 26, RanGTP-Imp inh 45*, Tb hexokinase -12, Runt-CBFb FRET 9 and Hck-Nef inh 2.
